Bioassay records from PubChem BioAssay.
ALR H2O2 inh – inhibitors of human sulfhydryl oxidase ALR; purified ALR, DTT oxidation, H2O2 HRP-luminol luminescence; P55789; AID 485317; inhibition, % (no concentration beside the values); hit rate 3.8% among 290,000;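 active means mean replicate inhibition above about 79%, with every replicate also reaching it, limit read from the data; inconclusive means only one of the two criteria met; inactive means mean below limit and not every replicate reaching it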
Target sequence (P55789 whole entry, looked up): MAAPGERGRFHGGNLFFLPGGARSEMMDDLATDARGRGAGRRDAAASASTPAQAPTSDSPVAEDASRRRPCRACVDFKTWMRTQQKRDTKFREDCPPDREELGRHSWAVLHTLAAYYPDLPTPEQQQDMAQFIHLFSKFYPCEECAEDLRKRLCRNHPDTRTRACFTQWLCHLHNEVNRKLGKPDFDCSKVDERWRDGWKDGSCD
Pemphigus Ab inh – human desmoglein-3 autoantibody binding inhibition | AID 588358 | hit rate 0.48% among 310,000 | DSG3-coupled beads, scFv-anti-DSG3-GFP binding, flow cytometry; hits give low values | binding (percent of control), % at 10 µM;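 active means binding more than 3 SD below its plate's average and above zero; inconclusive means below that plate limit but binding exactly zero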;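 further: hits lower antibody fragment binding to DSG3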
PolyA inh – inhibitors of polyadenylation in S. cerevisiae. AID 1875. activity score, % at 12 µM. S. cerevisiae SKY197-pL101 polyadenylation reporter, beta-gal luminescence; efflux-impaired pdr1/pdr3 knockout yeast; score 100 = 6 SD above DMSO. hit rate 0.02% among 300,000;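 active means lowest replicate activity score at least 50, where 100 means six control SD above control mean; inconclusive means lowest score under 50 but half or more replicates reach 50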;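 further: yeast exposed to compound for 9 h at 30 °C; higher score means more reporter readthrough which indicates perturbed polyadenylation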
NALP1 inh – NALP1 inhibition; S. cerevisiae NALP1/ASC/caspase-1 growth, X-gal OD620, 72 h; inhibition, % at 10 µM; hit rate 0.61% among 280,000; AID 2071; in the data active means inhibition mostly above about 24%, no sharp cut-off; inactive means mostly below about 32%
Arrestin-AP2 inh – blocks beta-arrestin peptide binding to AP2 adaptin; FITC-arrestin peptide / GST-AP2 beads, flow cytometry; AP2 beta2 appendage carries R879A mutation; inhibition, % at 10 µM; hit rate 0.31% among 340,000; AID 504490;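 active means inhibition above a set limit, near 3 SD of compounds lacking own fluorescence, cut at about 54% in these data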
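System: GST-AP2 R879A bound to glutathione beads, E. coli-expressed. Also added: 50 nM FITC-arrestin peptide. Schedule: compound with beads 12 min RT, then probe 1 h RT. Signal: bead flow cytometry, FITC channel. Read-out basis: percent response.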
NALP3 yeast inh – blocks the NALP3 inflammasome reconstituted in yeast; Yeast reconstituted NLRP3/ASC/caspase-1, beta-gal luminescence, 24 h; inhibition, % at 10 µM; hit rate 0.39% among 330,000; AID 2825;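 active means inhibition of 50% or more; inactive means inhibition below 50%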
NALP3 confirm – NALP3 inhibition confirmation in yeast; shares compounds with NALP3 yeast inh; yeast expressing human NALP3, luminescence; inhibition, % at 10 µM; hit rate 81% among 1,300; AID 435006; in the data active means inhibition above about 48%
Casp1-ASC yeast – active in yeast caspase-1-ASC counter-screen for NALP3 inhibitors. AID 488784. hit rate 66% among 1,000. yeast expressing Caspase-1-ASC, luminescence counter screen. shares compounds with NALP3 yeast inh. inhibition, % at 10 µM
NALP3 yeast rt – confirmation retest of NALP3 inhibitors in yeast. inhibition, % at 10 µM. hit rate 53% among 1,000. yeast expressing human NALP3, luminescence read-out. shares compounds with NALP3 yeast inh
Hits are given with their value; i = inactive; ? = inconclusive; nt = no result shown. Hits are enriched below; roughly 4.6% of the tested compounds scored in any of these assays. Unless noted, no stated cut-off is given here; in the data, active means inhibition above about 50%; inactive means the rest.

SMILES	ALR H2O2 inh	Pemphigus Ab inh	PolyA inh	NALP1 inh	Arrestin-AP2 inh	NALP3 yeast inh	NALP3 confirm	Casp1-ASC yeast	NALP3 yeast rt
CCOc1ccccc1NC(=O)/C=C/c1ccccc1[N+](=O)[O-]	i	nt	i	i	i	i	nt	nt	nt
Cc1ccccc1C(=O)N1CCC(C(=O)Nc2ccc(S(=O)(=O)N3C(C)CCCC3C)cc2)CC1 (stereo unspecified)	nt	i	nt	nt	i	nt	nt	nt	nt
CCC(C(=O)OC)n1cnc2scc(-c3ccc(C)c(C)c3)c2c1=O (stereo unspecified)	i	i	i	100.2	i	96.6	99.2	99.1	98.2
CC(=O)Nc1cccc(-c2cc(-c3c(Cl)cccc3Cl)no2)c1	i	i	i	nt	i	52.0	i	53.0	51.6
C=CCNC(=S)N1CCN(Cc2ccc3c(c2)OCO3)CC1	i	i	i	i	i	i	nt	nt	nt
CN1CCN(C(c2ccc(Br)cc2)c2cc(Cl)c3cccnc3c2O)CC1 (stereo unspecified)	i	i	i	i	i	57.3	i	nt	nt
O=C(Nc1nccs1)C1CC=CCC1 (stereo unspecified)	i	i	i	i	i	i	nt	nt	nt
COc1ccc(-c2nc3ccccc3s2)cc1O	i	i	i	i	i	73.4	46.4	73.0	64.2
Cc1c(C)[n+](=O)c(-c2ccc(F)cc2)c(C)n1[O-]	i	nt	i	i	i	i	nt	nt	nt
Cc1nnsc1S(=O)c1ccc(Cl)c(Cl)c1 (stereo unspecified)	nt	i	i	i	i	i	nt	nt	nt
O=C(Cc1cc2ccccc2o1)NCc1ccc(F)cc1	nt	i	i	i	i	i	nt	nt	nt
O=S1(=O)Nc2c(ccc3cccnc23)-c2ccccc21	i	i	i	i	i	69.6	85.6	98.3	91.3
Oc1cccc(-c2nc3ccccc3s2)c1	i	nt	i	i	i	72.9	84.2	81.9	68.7
O=C1C(=C(c2ccccc2)N2CCOCC2)Cc2ccccc21	nt	i	nt	nt	nt	nt	nt	nt	nt
O=C1c2ccsc2SCCN1Cc1ccc(Cl)cc1Cl	nt	i	i	i	i	65.2	64.7	76.5	66.0
O=C(c1ccccn1)c1conc1C(=O)c1ccc(Br)cc1	nt	i	i	i	i	69.1	82.8	84.0	60.2
CCN(CC)S(=O)(=O)c1ccc(C(=O)NCC(=O)NCc2ccc3c(c2)OCO3)cc1	nt	i	nt	nt	nt	nt	nt	nt	nt
O=S(=O)(N/N=C\c1ccc2c(c1)OCO2)c1ccc(Cl)cc1	i	i	i	i	i	i	nt	nt	nt
COc1ccc(N2CCN(CCNC(=O)c3c(C)cc(=O)oc3C)CC2)cc1	nt	i	i	27.7	i	66.9	79.6	86.0	90.7
O=C(COC(=O)COc1ccc(Br)cc1)NCc1ccc2c(c1)OCO2	i	i	nt	nt	i	i	nt	nt	nt
Cc1nn(Cc2ccccc2Cl)c2sc(C(=O)Nc3ccccc3N3CCOCC3)cc12	i	i	i	i	i	i	nt	nt	nt
CCOc1ccc(C(=O)C(C)OC(=O)c2nc(Cl)ccc2Cl)cc1 (stereo unspecified)	i	i	i	nt	i	i	nt	nt	nt
O=C(CSc1nc(=O)n2ccccc2n1)N1CCN(c2ccccc2)CC1	i	i	i	nt	i	i	nt	nt	nt
CC(C)n1c(-c2ccco2)csc1=Nc1cccnc1	92.4	i	i	i	i	52.8	i	nt	nt
CC1=NN(C(=O)c2ccc(C)cc2)C(O)(C(F)(F)OC(F)(F)F)C1 (stereo unspecified)	i	i	i	i	i	53.2	54.0	i	i
SMILES	ALR H2O2 inh	Pemphigus Ab inh	PolyA inh	NALP1 inh	Arrestin-AP2 inh	NALP3 yeast inh	NALP3 confirm	Casp1-ASC yeast	NALP3 yeast rt
CN(CC(=O)OCC(=O)NCC(F)(F)F)S(=O)(=O)c1ccc(Cl)cc1	i	i	i	i	i	i	nt	nt	nt
CCCc1c(C)nc(N2CCN(c3cccc(OC)c3)CC2)[nH]c1=O	i	i	i	i	i	i	nt	nt	nt
N#Cc1nc(-c2cccs2)oc1NCCc1ccccc1	i	i	i	i	i	70.6	77.0	70.0	62.6
CCOc1ccc(C(=O)CCc2nc3ccccc3s2)cc1	i	i	i	i	i	67.4	66.8	65.3	59.5
NC(=O)CC(NC(=O)Cc1ccc(Br)cc1)c1ccc(N2CCC(Cc3ccccc3)CC2)c([N+](=O)[O-])c1 (stereo unspecified)	i	i	i	nt	i	51.3	79.9	i	i
CC(=O)Nc1ccc(NC(=O)c2ccccc2C)cc1	i	i	i	i	i	i	nt	nt	nt
